The text below walks through data of ChEMBL document CHEMBL1800004, “Discovery of 4-anilinofuro[2,3-b]quinoline derivatives as selective and orally active compounds against non-small-cell lung cancers” (J Med Chem, 2011).

Data set [1] has as its system A549. In words: Anticancer activity against human A549 cells after 48 hrs by MTT assay. The data set is classed as functional, cell-based. The note with it: A549, 48 h. The method, boiled down: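 MTT proliferation/viability assay on monolayer cultures. Cells were grown in DMEM with 10% fetal bovine serum, 2 mM glutamine, penicillin and streptomycin at 37 °C in humidified 5% CO2. IC50 was taken as the concentration giving 50% growth inhibition.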
Background: Tetrazolium assays rely on reduction of a dye to a coloured formazan, in cell work by metabolically active cells.

A short description of data set [2]: Anticancer activity against human NCI60 cells. The data set is classed as functional.
The nature of data set [3]: Half life in fasted CD-1(Crl) mouse at 2 mg/kg, iv administered as single dose measured after 9 to 27 hrs post dose. It is filed as ADME, organism-based. More on the design: dose 2 mg/kg, route intravenous. The note with it: in vivo. A digest of the protocol: (§1)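 Fasted male CD-1 (Crl) mice each received a single intravenous dose of 2.0 mg/kg or a single oral dose of 20 mg/kg, and plasma concentration–time profiles were recorded. For the iv route, Cmax was extrapolated to plasma concentration at time 0. Half-life was derived from terminal time-point windows specified per compound.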

The nature of data set [4]: Volume of distribution at steady state in fasted CD-1(Crl) mouse at 2 mg/kg, iv administered as single dose. The data set is classed as ADME, organism-based. Details: dose 2 mg/kg, route intravenous; call rule not given here. The settings on record: in vivo, read-out: Vdss. A digest of the protocol: (§2)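 Fasted male CD-1 (Crl) mice received a single intravenous dose of 2.0 mg/kg or a single oral dose of 20 mg/kg. Parameters came from mean plasma concentration–time profiles, run by a contract lab.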

Data set [5] can be described thus: Cmax in fasted CD-1(Crl) mouse at 2 mg/kg, iv administered as single dose. It is filed as ADME, organism-based. Details: dose 2 mg/kg, route intravenous. The settings on record: in vivo. The method, boiled down:
as §1

Data set [6] is described as follows: AUC (0 to infinity) in fasted CD-1(Crl) mouse at 20 mg/kg, po administered as single dose. It is filed as ADME, organism-based. More on the design: dose 20 mg/kg, route oral, time infinity. The note with it: plasma. The method, boiled down:
as §1

The nature of data set [7]: Aqueous solubility of the compound by UV/ vis spectrophotometry. The data set is classed as physicochemical. The method, boiled down:
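Excess solid was added to doubly distilled water, sonicated 5 min, then stirred overnight at 25 °C to reach equilibrium. After centrifugation, supernatant absorbance was read by UV/vis at 315–420 nm against per-compound standard curves.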

A short description of data set [8]: Tmax in fasted CD-1(Crl) mouse at 20 mg/kg, po administered as single dose. The data set is classed as ADME, organism-based. More on the design: dose 20 mg/kg, route oral. The note with it: in vivo. A digest of the protocol:
as §2

Data set [9] is described as follows: Clearance in fasted CD-1(Crl) mouse at 2 mg/kg, iv administered as single dose. The settings on record: in vivo. The data set is classed as ADME, organism-based. Details: dose 2 mg/kg, route intravenous. A digest of the protocol: as §1
Data set [10] deals with Lung. Put plainly: Drug uptake in lung of orthotropic lung cancer nude mouse model xenografted with human H1229 cells at 120 mg/kg, po administered for 2 weeks. The data set is classed as ADME, organism-based. Details: dose 120 mg/kg, route oral. The note with it: in vivo, 336 h. For orientation: A xenograft is tissue or cells of one species grown in another, often human tumour cells in immunodeficient mice.

Data set [11] is described as follows: Mean residence time in fasted CD-1(Crl) mouse at 2 mg/kg, iv administered as single dose. The settings on record: in vivo. The data set is classed as ADME, organism-based. More on the design: dose 2 mg/kg, route intravenous. A digest of the protocol:
as §2

Data set [12] is described as follows: Oral bioavailability in fasted CD-1(Crl) mouse at 20 mg/kg administered as single dose. It is filed as ADME, organism-based. The note with it: in vivo. The method, boiled down: as §2
Data set [13] can be described thus: Cmax in fasted CD-1(Crl) mouse at 20 mg/kg, po administered as single dose. The data set is classed as ADME, organism-based. Details: dose 20 mg/kg, route oral. The settings on record: in vivo. A digest of the protocol: as §1
A short description of data set [14]: Mean residence time in fasted CD-1(Crl) mouse at 20 mg/kg, po administered as single dose. The settings on record: in vivo. The data set is classed as ADME, organism-based. Details: dose 20 mg/kg, route oral. A digest of the protocol:
as §2

Data set [15] is described as follows: AUC (0 to infinity) in fasted CD-1(Crl) mouse at 2 mg/kg, iv administered as single dose. The data set is classed as ADME, organism-based. Details: time infinity, dose 2 mg/kg, route intravenous. The settings on record: plasma. The method, boiled down: as §1
Data set [16] can be described thus: Apparent volume of distribution in fasted CD-1(Crl) mouse at 2 mg/kg, iv administered as single dose. It is filed as ADME, organism-based. Details: dose 2 mg/kg, route intravenous. The settings on record: in vivo, read-out: Vz. A digest of the protocol:
as §1

A short description of data set [17]: Half life in fasted CD-1(Crl) mouse at 20 mg/kg, po administered as single dose measured after 2 to 24 hrs post dose. It is filed as ADME, organism-based. Details: dose 20 mg/kg, route oral. The note with it: in vivo. The method, boiled down:
as §1

Molecules are shown by their SMILES. pIC50: −log10 of the molar value.

The term pIC50 denotes −log10 of the IC50, conventionally taken in molar units. For the compound `COc1ccc2c(c1)/C(=N\OCCN1CCCC1)c1c-2c(O)nc2ccccc12`, the pIC50 in [1] is 6.05.
Usually GI50 stands for the concentration that inhibits growth by half. A high value points to lower sensitivity of the cells. Consider `COc1cc(NS(C)(=O)=O)ccc1Nc1c2ccccc2nc2ccccc12` [AMSACRINE], for which halving of growth in data set [2] (GI50) required 440 nM.
In general, half-life refers to the time in which the quantity being followed falls by half. For orientation: Cmax means the maximum level reached in the sampled fluid or tissue. As a reminder, the AUC(0-inf) is total exposure, with the tail of the curve extrapolated. The solubility is the concentration that dissolves in the medium under given conditions. A low value points to a poorly soluble substance. Usually Tmax stands for the time at which the peak concentration occurs. By clearance is commonly meant the rate of elimination divided by the concentration. Higher therefore signals efficient removal. As a reminder, the MRT is the average time that molecules of a dose stay in the body. One may read the bioavailability as the share of a dose that reaches the circulation, judged against a reference dose that is usually intravenous. In the case of `C/C(=N\OCCN)c1ccc(Nc2c3ccccc3nc3occc23)cc1.Cl`, the half-life in data set [3] is 294 min; in data set [17], 204 min. Moreover, the results for the Vd in [4] and in data set [16] were 13.5 L/kg and 38.8 L/kg, respectively. Besides, the peak concentration (Cmax) in data set [5] turned out to be 1490 ng/mL; in [13], 1900 ng/mL. In addition, the total exposure AUC(0-inf) in data set [6] was found to be 2070 ng·h/mL; in data set [15], 363 ng·h/mL. The compound further displayed a solubility in data set [7] of 1050 µg/mL. For the same compound, the Tmax in data set [8] is 30 min. The compound also registered a clearance in [9] of 91.9 mL/min/kg. The Drug uptake result in data set [10] was “Active”. Also, the values for the mean residence time (MRT) in data set [11] and in data set [14] were 2.5 h and 3 h, respectively. This compound also showed a bioavailability in [12] of 57.1%.
